ChEMBL document CHEMBL1287798, “3,5-disubstituted pyranone analogues of highly antifungally active furanones: conversion of biological effect from antifungal to cytostatic” (Bioorg Med Chem Lett, 2010)
pIC50: −log10 of the molar value. Calls of active or inactive are those of the source. The rule behind the calls is not given here.

Legend:
[1] = tested on: Trichosporon beigelii; assay: Antifungal activity against Trichosporon beigelii 1188 by microdilution method; format: functional
[2] = tested on: Aspergillus fumigatus; assay: Antifungal activity against Aspergillus fumigatus 231 by microdilution method; format: functional
[3] = tested on: Pichia kudriavzevii; assay: Antifungal activity against Candida krusei ATCC 6258 by microdilution method; format: functional
[4] = tested on: Candida parapsilosis; assay: Antifungal activity against Candida parapsilosis ATCC 22019 by microdilution method; format: functional; conditions: Lodderomyces parapsilosis
[5] = tested on: Nakaseomyces glabratus; assay: Antifungal activity against Candida glabrata 20/I by microdilution method; format: functional
[6] = tested on: Candida albicans; assay: Antifungal activity against Candida albicans ATCC 90028 by microdilution method; format: functional
[7] = tested on: Lichtheimia corymbifera; assay: Antifungal activity against Absidia corymbifera 272 by microdilution method; format: functional
[8] = tested on: Candida albicans; assay: Antifungal activity against Candida albicans ATCC 44859 by microdilution method; format: functional
[9] = tested on: Trichophyton mentagrophytes; assay: Antifungal activity against Trichophyton mentagrophytes 445 by microdilution method; format: functional
[10] = tested on: Clavispora lusitaniae; assay: Antifungal activity against Clavispora lusitaniae 2446/I by microdilution method
[11] = tested on: Pichia kudriavzevii; assay: Antifungal activity against Candida krusei E28 by microdilution method; format: functional
[12] = tested on: Nannizzia gypsea; assay: Antifungal activity against Microsporum gypseum by microdilution method; format: functional
[13] = tested on: Candida tropicalis; assay: Antifungal activity against Candida tropicalis 156 by microdilution method; format: functional
[14] = tested on: CCRF-CEM; assay: Growth inhibition of human CCRF-CEM cells at 10 umol/L; format: functional, cell-based
Outline: (§1)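 Single-concentration cytostatic screen at 10 µmol L⁻¹ on mouse lymphocytic leukemia L1210 (ATCC CCL 219), human acute lymphoblastic leukemia CCRF-CEM T lymphoblastoid cells (ATCC CCL 119), human promyelocytic leukemia HL-60 (ATCC CCL 240) and human cervix carcinoma HeLa S3 (ATCC CCL 2.2).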

[15] = tested on: HL-60; assay: Growth inhibition of human HL60 cells at 10 umol/L; format: functional, cell-based; outline: as §1
[16] = tested on: L1210; assay: Growth inhibition of mouse L1210 cells at 10 umol/L; format: functional, cell-based; outline: as §1
[17] = tested on: HeLa S3; assay: Growth inhibition of human HeLaS3 cells at 10 umol/L; format: functional, cell-based; outline: as §1
[18] = tested on: L1210; assay: Growth inhibition of mouse L1210 cells; format: functional, cell-based
[19] = tested on: HT-29; assay: Growth inhibition of human HT-29 cells; format: functional, cell-based

Row | SMILES | MIC [1] [µM] | MIC [2] [µM] | MIC [3] [µM] | MIC [4] [µM] | MIC [5] [µM] | MIC [6] [µM] | MIC [7] [µM] | MIC [8] [µM] | MIC [9] [µM] | MIC [10] [µM] | MIC [11] [µM] | MIC [12] [µM] | MIC [13] [µM] | pIC50 [18] | pIC50 [19] | inhibition [14] | inhibition [15] | inhibition [16] | inhibition [17]
1 | O=C1OCC(CO)C=C1c1ccc(Cl)c(Cl)c1 (stereo unspecified) |  |  |  |  |  |  |  |  |  |  |  |  |  |  |  | inactive | inactive | inactive | inactive
2 | O=C1OCC(COC(=O)c2ccccc2)C=C1c1ccc(Cl)cc1 (stereo unspecified) | ≥ 62.5 | ≥ 62.5 | ≥ 62.5 | ≥ 62.5 | ≥ 62.5 | ≥ 62.5 | ≥ 62.5 | ≥ 62.5 | ≥ 62.5 | ≥ 62.5 | ≥ 62.5 | ≥ 62.5 | ≥ 62.5 |  | 5.53 |  | inactive | inactive | 
3 | CC(C)(C)C(=O)OCC1C=C(c2ccccc2)C(=O)OC1 (stereo unspecified) | ≥ 62.5 | ≥ 62.5 | ≥ 62.5 | ≥ 62.5 | ≥ 62.5 | ≥ 62.5 | ≥ 62.5 | ≥ 62.5 | ≥ 62.5 | ≥ 62.5 | ≥ 62.5 | ≥ 62.5 | ≥ 62.5 |  |  |  |  |  | 
4 | CC(=O)OCC1C=C(c2ccccc2)C(=O)OC1 (stereo unspecified) | ≥ 62.5 | ≥ 62.5 | ≥ 62.5 | ≥ 62.5 | ≥ 62.5 | ≥ 62.5 | ≥ 62.5 | ≥ 62.5 | ≥ 62.5 | ≥ 62.5 | ≥ 62.5 | ≥ 62.5 | ≥ 62.5 |  |  |  |  |  | 
5 | CC(=O)OCC1C=C(c2ccc(Cl)c(Cl)c2)C(=O)OC1 (stereo unspecified) | ≥ 62.5 | ≥ 62.5 | ≥ 62.5 | ≥ 62.5 | ≥ 62.5 | ≥ 62.5 | ≥ 62.5 | ≥ 62.5 | ≥ 62.5 | ≥ 62.5 | ≥ 62.5 | ≥ 62.5 | ≥ 62.5 | 5.14 | 5.61 |  |  |  | 
6 | COc1ccc(C2=CC(COC(=O)c3ccccc3)COC2=O)cc1 (stereo unspecified) | ≥ 62.5 | ≥ 62.5 | ≥ 62.5 | ≥ 62.5 | ≥ 62.5 | ≥ 62.5 | ≥ 62.5 | ≥ 62.5 | ≥ 62.5 | ≥ 62.5 | ≥ 62.5 | ≥ 62.5 | ≥ 62.5 |  |  |  |  |  | 
7 | O=C1OCC(COC(=O)c2ccccc2)C=C1c1ccccc1 (stereo unspecified) | ≥ 62.5 | ≥ 62.5 | ≥ 62.5 | ≥ 62.5 | ≥ 62.5 | ≥ 62.5 | ≥ 62.5 | ≥ 62.5 | ≥ 62.5 | ≥ 62.5 | ≥ 62.5 | ≥ 62.5 | ≥ 62.5 |  |  |  |  |  | 
8 | COc1ccc(C2=CC(COC(C)=O)COC2=O)cc1 (stereo unspecified) | ≥ 62.5 | ≥ 62.5 | ≥ 62.5 | ≥ 62.5 | ≥ 62.5 | ≥ 62.5 | ≥ 62.5 | ≥ 62.5 | ≥ 62.5 | ≥ 62.5 | ≥ 62.5 | ≥ 62.5 | ≥ 62.5 |  |  |  |  |  | 
9 | COc1ccc(C2=CC(COC(=O)C(C)(C)C)COC2=O)cc1 (stereo unspecified) | ≥ 62.5 | ≥ 62.5 | ≥ 62.5 | ≥ 62.5 | ≥ 62.5 | ≥ 62.5 | ≥ 62.5 | ≥ 62.5 | ≥ 62.5 | ≥ 62.5 | ≥ 62.5 | ≥ 62.5 | ≥ 62.5 |  |  |  |  |  | 

More lines, main results first:

Row | MIC [1] [µM] | MIC [2] [µM] | MIC [3] [µM] | MIC [4] [µM] | MIC [5] [µM] | MIC [6] [µM] | MIC [7] [µM] | MIC [8] [µM] | MIC [9] [µM] | MIC [10] [µM] | MIC [11] [µM] | MIC [12] [µM] | MIC [13] [µM] | pIC50 [18] | pIC50 [19] | SMILES | inhibition [14] | inhibition [15] | inhibition [16] | inhibition [17]
10 | ≥ 62.5 | ≥ 62.5 | ≥ 62.5 | ≥ 62.5 | ≥ 62.5 | ≥ 62.5 | ≥ 62.5 | ≥ 62.5 | ≥ 62.5 | ≥ 62.5 | ≥ 62.5 | ≥ 62.5 | ≥ 62.5 |  |  | CC(C)(C)C(=O)OCC1C=C(c2ccc(Cl)cc2)C(=O)OC1 (stereo unspecified) |  |  |  | 
11 | ≥ 62.5 | ≥ 62.5 | ≥ 62.5 | ≥ 62.5 | ≥ 62.5 | ≥ 62.5 | ≥ 62.5 | ≥ 62.5 | ≥ 62.5 | ≥ 62.5 | ≥ 62.5 | ≥ 62.5 | ≥ 62.5 |  |  | O=C1OCC(COC(=O)c2ccccc2)C=C1c1cccc(Cl)c1 (stereo unspecified) |  |  |  | 
12 | ≥ 62.5 | ≥ 62.5 | ≥ 62.5 | ≥ 62.5 | ≥ 62.5 | ≥ 62.5 | ≥ 62.5 | ≥ 62.5 | ≥ 62.5 | ≥ 62.5 | ≥ 62.5 | ≥ 62.5 | ≥ 62.5 |  |  | CC(=O)OCC1C=C(c2ccc(Br)cc2)C(=O)OC1 (stereo unspecified) |  |  |  | 
13 | ≥ 62.5 | ≥ 62.5 | ≥ 62.5 | ≥ 62.5 | ≥ 62.5 | ≥ 62.5 | ≥ 62.5 | ≥ 62.5 | ≥ 62.5 | ≥ 62.5 | ≥ 62.5 | ≥ 62.5 | ≥ 62.5 |  |  | CC(C)(C)C(=O)OCC1C=C(c2ccc(Br)cc2)C(=O)OC1 (stereo unspecified) |  |  |  | 
14 | ≥ 62.5 | ≥ 62.5 | ≥ 62.5 | ≥ 62.5 | ≥ 62.5 | ≥ 62.5 | ≥ 62.5 | ≥ 62.5 | ≥ 62.5 | ≥ 62.5 | ≥ 62.5 | ≥ 62.5 | ≥ 62.5 |  |  | CC(=O)OCC1C=C(c2ccc(Cl)cc2)C(=O)OC1 (stereo unspecified) |  |  |  | 
15 | ≥ 62.5 | ≥ 62.5 | ≥ 62.5 | ≥ 62.5 | ≥ 62.5 | ≥ 62.5 | ≥ 62.5 | ≥ 62.5 | ≥ 62.5 | ≥ 62.5 | ≥ 62.5 | ≥ 62.5 | ≥ 62.5 |  |  | CC(C)(C)C(=O)OCC1C=C(c2cccc(Cl)c2)C(=O)OC1 (stereo unspecified) |  |  |  | 
16 | ≥ 62.5 | ≥ 62.5 | ≥ 62.5 | ≥ 62.5 | ≥ 62.5 | ≥ 62.5 | ≥ 62.5 | ≥ 62.5 | ≥ 62.5 | ≥ 62.5 | ≥ 62.5 | ≥ 62.5 | ≥ 62.5 |  |  | CC(C)(C)C(=O)OCC1C=C(c2ccc(Cl)c(Cl)c2)C(=O)OC1 (stereo unspecified) |  |  |  | 
17 | ≥ 62.5 | ≥ 62.5 | ≥ 62.5 | ≥ 62.5 | ≥ 62.5 | ≥ 62.5 | ≥ 62.5 | ≥ 62.5 | ≥ 62.5 | ≥ 62.5 | ≥ 62.5 | ≥ 62.5 | ≥ 62.5 |  |  | CC(=O)OCC1C=C(c2cccc(Cl)c2)C(=O)OC1 (stereo unspecified) |  |  |  | 
18 | ≥ 62.5 | ≥ 62.5 | ≥ 62.5 | ≥ 62.5 | ≥ 62.5 | ≥ 62.5 | ≥ 62.5 | ≥ 62.5 | ≥ 62.5 | ≥ 62.5 | ≥ 62.5 | ≥ 62.5 | ≥ 62.5 | 5.23 |  | O=C1OCC(COC(=O)c2ccccc2)C=C1c1ccc(Cl)c(Cl)c1 (stereo unspecified) |  |  |  | 
